Screens as filed in PubChem.
Ins promoter up – insulin promoter activators in MIN6 cells, imaging, high-content screening, mouse beta cells. 190,000 tested, 0.3% active. MIN6 insulin promoter-GFP reporter; stronger effect = higher value. z-score at 5 µM. AID 1625, 2009;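 active means z-score above 3 at 5 µM with at least 500 cells counted in the well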
Wee1 stabilizer – Wee1 degradation inhibitors, primary screen, cell-based, HeLa, Wee1K328M-luciferase, luminescence. HeLa Luc-Wee1K328M stability; 100% = proteasome inhibitor MG132 effect. reporter increase, % at 5 µM. 220,000 tested, 1.2% active;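 active means activation above the mean of all tested compounds plus 3 SD, set per screening run, cut at about 8.8% in these data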;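 further: cells exposed to compound for 20 h before luminescence read; 0% = DMSO alone and 100% = MG132 at 30 µM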
Target sequence (P30291 whole entry K328M): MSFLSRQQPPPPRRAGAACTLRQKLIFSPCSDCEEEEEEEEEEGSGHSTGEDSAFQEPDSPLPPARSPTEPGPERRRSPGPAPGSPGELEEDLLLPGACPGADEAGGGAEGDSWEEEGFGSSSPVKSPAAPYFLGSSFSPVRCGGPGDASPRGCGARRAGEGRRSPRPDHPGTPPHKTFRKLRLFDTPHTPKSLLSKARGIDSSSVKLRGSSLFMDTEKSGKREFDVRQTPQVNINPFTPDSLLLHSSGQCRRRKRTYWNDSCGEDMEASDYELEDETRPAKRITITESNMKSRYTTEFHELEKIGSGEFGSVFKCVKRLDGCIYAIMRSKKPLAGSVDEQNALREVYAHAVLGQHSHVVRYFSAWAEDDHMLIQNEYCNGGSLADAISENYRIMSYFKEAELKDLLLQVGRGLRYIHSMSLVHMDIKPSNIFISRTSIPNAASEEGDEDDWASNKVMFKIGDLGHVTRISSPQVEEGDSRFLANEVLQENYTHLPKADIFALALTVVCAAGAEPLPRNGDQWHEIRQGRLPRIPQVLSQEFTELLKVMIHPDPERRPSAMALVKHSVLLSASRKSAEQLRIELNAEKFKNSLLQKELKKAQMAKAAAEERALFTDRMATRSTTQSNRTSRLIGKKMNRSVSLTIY
Autophagy mod – autophagy modulators in MEF cells, primary screen, imaging, high-content, MEF GFP-LC3; MEF GFP-LC3 puncta imaging; test concentration mostly 10 µM; calls only at 10 µM (by protocol); 190,000 tested, 0.98% active; AID 463193, 2010;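 active means percentage of spot-positive cells more than 3 SD above its plate mean, without a fluorescence outlier flag or 80% toxicity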;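 further: spot-positive cell cutoff set from DMSO-treated cells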
MT stabilize HCS – microtubule stabilizers in HeLa cells, primary screen, imaging, high-content imaging. % tubulin-high responders, % at 10 µM. HeLa tubulin immunostaining HCS, 24 h; share of cells brighter than vehicle mean+2SD. 200,000 tested, 0.83% active. AID 2205, 2009;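 active means plate Z-score above 3 for both tubulin-high and condensed-nucleus cell shares, with cell loss under 80%, at 10 µM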;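 further: anti alpha tubulin signal scored within the nucleus-defined area of each cell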
b-catenin transl – modulators of beta-catenin nuclear translocation, primary screen, imaging, HeLa cells, immunofluorescence, high-content. AID 1665, 2009. nuclear translocation activity, % at 5 µM. 190,000 tested, 0.3% active;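 active means nuclear translocation activity above 50% at 5 µM, with a well cell count of 50 or more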;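 further: per-cell ratio of nuclear to cytoplasmic median beta-catenin stain intensity; plate controls were DMSO negative control for no effect and GSK-3 inhibitor IX positive control for full effect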
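Read-out: Nuclear/cytoplasmic beta-catenin signal ratio, % activation | Assay system: Human HeLa cell line | Times: 24 h compound exposure at 37°C, 5% CO2 | Signal: Fluorescence imaging of beta-catenin antibody stain plus DAPI | Dosing: 5 µM primary, 0.02–20 µM confirmation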
Wee1 degr conf – Wee1 degradation inhibitors, confirmation, cell-based, HeLa, Wee1K328M-luciferase, luminescence, triplicate. shares compounds with Wee1 stabilizer. HeLa Luc-Wee1K328M degradation; vehicle 0%, proteasome-blocked wells 100%. activation, % at 5 µM. 1,100 tested, 4% active. AID 1410, 2008; in the data active means activation above about 8.9%
* = called active by the depositor; i = inactive; nt = not tested or not shown. An excerpt weighted towards active compounds, which were near 2.9% of everything screened.

SMILES	Ins promoter up	Wee1 stabilizer	Autophagy mod	MT stabilize HCS	b-catenin transl	Wee1 degr conf
COc1cc(C)c(S(=O)(=O)N2CCOCC2)cc1C(C)C	nt	2	i	3	nt	nt
N#CC1=C(N)N2C(=C(C#N)C13CCCCC3)SC1CCCCC12O (stereo not given)	0.67	-1	i	4	-1	nt
COc1ccc2oc(=N)c(C(=O)Nc3ccccc3)cc2c1	0.5	4	i	3	-6	nt
Cc1ccc2c(C)c(C(=O)Nc3nnc(C)s3)oc2c1	0.56	-2	i	5	-7	nt
CC(C)CN(Cc1cc(=O)oc2cc3c(cc12)CCCC3)CC(C)C	-0.1	5	nt	nt	0	nt
NC(=O)N/N=C/c1cn(-c2ccccc2)nc1-c1cccs1	1.1	16*	i	5	0	3
COC(=O)C1CCN(C(=O)CSc2nc3ccc(OC)cc3[nH]2)CC1	0.21	-2	i	4	0	nt
COc1ccc(CNCCC2(Cc3ccccc3)CC(C)N(C)CC2C)cc1OC (stereo not given)	-0.34	17*	i	2	-3	0
COc1cc(CNCCCCO)ccc1OCc1ccccc1F	0.05	12*	i	1	-3	-2
CCS(=O)(=O)N1Cc2ccccc2CC1C(=O)Nc1ccc(F)cc1 (stereo not given)	0.21	15*	nt	nt	0	0
Cc1ccc(CC2CC(=O)N(c3nc4ccccc4n3C)C2=O)cc1 (stereo not given)	nt	-4	i	1	0	nt
Cc1ccc(N/C(N)=N/c2nc(CSc3ccccn3)cc(=O)[nH]2)c(C)c1	-1.7	0	i	2	-1	nt
CCCc1cc(=O)n2[nH]c(-c3ccc(C)cc3)cc2n1	0.48	13*	i	3	-6	5
Cc1ccccc1NC(=O)NC(N)=O	0.08	14*	i	3	-1	-2
Cn1nc(-c2ccc(Cl)cc2)c2cc(C(=O)NCC3CCCO3)sc21 (stereo not given)	0.38	3	i	3	nt	nt
O=S(=O)(c1ccc(N2CCC(c3ccc(Cl)cc3)=N2)cc1)N(CCO)CCO	0.34	11*	i	2	-2	0
CS(=O)(=O)N(Cc1ccc(C(=O)NN=C2CCCCCC2)cc1)c1ccccc1	nt	1	i	3	-1	nt
O=C(CCC(=O)Nc1nnc(C2CCCCC2)s1)NCC1CCCO1 (stereo not given)	-0.5	16*	i	2	nt	2
O=C(CNC(=O)c1ccc(S(=O)(=O)N2CCCC2)cc1)N/N=C/c1ccco1	-0.36	-2	i	1	-1	nt
CCN(CC)c1ccc(/C=N/Nc2ccc(C)cc2)c(O)c1	-0.9	-6	i	3	1	nt
O=C(N/N=C/c1ccco1)c1cc(=O)[nH]c2ccccc12	-0.33	28*	i	3	0	0
COc1ccccc1/C=C/C(=O)Nc1ccc2c(c1)CCC2	-0.61	11*	i	3	1	6
N#CC1=C(N)Oc2cc(N)ccc2C1c1ccc(F)cc1 (stereo not given)	1.4	1	i	30	1	nt
CC(=O)Nc1ccccc1C(=O)C(=O)Nc1ccc(C)c(C)c1	0.43	7	i	1	nt	nt
O=C(Cc1csc(-c2ccccc2)n1)NCc1ccc(F)cc1	-0.08	-3	i	5	1	nt
SMILES	Ins promoter up	Wee1 stabilizer	Autophagy mod	MT stabilize HCS	b-catenin transl	Wee1 degr conf
CCC(=O)Oc1ccc(C(=O)Nc2ccc([N+](=O)[O-])cc2)cc1	0.15	12*	i	5	-1	3
COc1cc(OC)c(NC(=O)/C=C/C(=O)O)cc1Cl	0.72	12*	nt	nt	-3	0
O=C(COC(=O)c1cc(S(=O)(=O)N2CCCC2)ccc1O)Nc1ccc(S(=O)(=O)N2CCOCC2)cc1	-0.13	-4	nt	nt	-1	nt
O=C(NCc1csc(-c2ccccc2)n1)c1cc(F)cc2c1OCOC2	0.11	15*	nt	nt	-1	0
O=C(/C=C/c1ccco1)NC(=S)Nc1cccc(-c2nc3ccccc3s2)c1	nt	13*	i	39*	nt	8
Cc1cc(/C=N/NC(=O)COc2cccc3cccnc23)c(C)n1-c1ccc(O)cc1	-0.23	14*	i	2	0	0
COc1ccc(/C=N/NC(=O)c2ccc3ccccc3c2)cc1OS(=O)(=O)c1ccc(NC(C)=O)cc1	-1.4	14*	i	4	109*	13*
COC(=O)c1sc(S(=O)(=O)NC(C)C(=O)O)c(C(=O)OC)c1C (stereo not given)	0.27	0	i	3	-4	nt
Cc1cc(C)n(-c2ccc(C(=O)OCC(=O)Nc3ccc(Cl)cc3[N+](=O)[O-])cc2)n1	0.85	-1	i	3	-1	nt
COC(=O)c1cc(C(=O)Nc2ccc(S(N)(=O)=O)cc2)cc([N+](=O)[O-])c1	0.25	0	i	2	0	nt
N#C/C(=C\c1ccc(OC(F)F)cc1)C(=O)N1CCCCC1	-0.25	15*	nt	nt	-2	0
CC(=O)OC1C2CCC1C([N+]1(C)CCCCC1)CC2 (stereo not given)	-0.36	-1	i	2	-1	nt
O=C(NC(=S)N(Cc1ccccc1)c1ccccn1)C1CC1	1.1	-4	i	2	-1	nt
COc1cc(C)c(N)cc1C(C)C	0.01	19*	i	5	-1	-1
CC(=O)c1ccc(Oc2ncnc3sccc23)c(CN2CCOCC2)c1	nt	-2	i	2	-1	nt
O=C(c1cccc(C(F)(F)F)c1)C1CCCN(C(=O)CCCN2CCCC2=O)C1 (stereo not given)	nt	-1	i	2	-1	nt
COc1ccccc1NC(=O)CNC(=O)c1ccc(F)cc1	0.3	11*	i	2	0	1
O=C(CSc1ccc2c(c1)OCCO2)NC(=O)Cc1ccccc1	0.13	2	i	2	-3	nt
Cc1c(NC(=O)c2cccs2)c(=O)n(-c2ccccc2)n1C	-0.41	-2	i	3	1	nt
CCC(C)N(C(=O)COC(=O)CNC(=O)c1ccccc1F)C1CCS(=O)(=O)C1 (stereo not given)	nt	15*	i	2	-1	-1
CCCCCN(C(=O)NC(=O)NCCCC)S(C)(=O)=O	0.94	4	i	3	0	nt
O=C(CN1CCN(c2ccccn2)CC1)N1CC(O)CO1 (stereo not given)	nt	18*	i	2	0	0
Cc1ccc(CSCC(=O)Nc2ccc3c(c2)OCO3)cc1	nt	0	i	1	nt	nt
CCOC(=O)c1nnn(-c2nonc2N)c1CN1CCc2ccccc2C1	nt	-1	i	2	-2	nt
N#CC1=C(SCC(N)=O)NC2=C(C(=O)c3ccccc32)C1c1ccc(Cl)cc1 (stereo not given)	-0.63	-2	i	2	7	nt
COc1ccccc1N1CCN(C(=O)c2ccc(S(=O)(=O)N3CCCCCC3)cc2)CC1	nt	11*	i	3	nt	0
